Results reported in ChEMBL document CHEMBL1121934, “2,3-dihydro and carbocyclic analogues of tryptamines: interaction with serotonin receptors” (J Med Chem, 1982).

Target: 5-hydroxytryptamine receptor 2B (Rattus norvegicus, UniProt P30994)
Experiment: The binding affinity to 5-hydroxytryptamine 2B receptor of rat fundus
Settings: read-out: pA2 (converted)
Method in brief: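 Isolated rat stomach fundus strip preparation. After a 1-h equilibration, 5-HT oxalate dose-response curves (9–11 increasing concentrations) were run without and with 4–5 increasing concentrations of test compound. Apparent affinity was expressed as pA2 by Arunlakshana–Schild analysis, with linear regression giving both pA2 and Schild plot slope.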

5-hydroxytryptamine receptor 2B, sequence (P30994 whole entry): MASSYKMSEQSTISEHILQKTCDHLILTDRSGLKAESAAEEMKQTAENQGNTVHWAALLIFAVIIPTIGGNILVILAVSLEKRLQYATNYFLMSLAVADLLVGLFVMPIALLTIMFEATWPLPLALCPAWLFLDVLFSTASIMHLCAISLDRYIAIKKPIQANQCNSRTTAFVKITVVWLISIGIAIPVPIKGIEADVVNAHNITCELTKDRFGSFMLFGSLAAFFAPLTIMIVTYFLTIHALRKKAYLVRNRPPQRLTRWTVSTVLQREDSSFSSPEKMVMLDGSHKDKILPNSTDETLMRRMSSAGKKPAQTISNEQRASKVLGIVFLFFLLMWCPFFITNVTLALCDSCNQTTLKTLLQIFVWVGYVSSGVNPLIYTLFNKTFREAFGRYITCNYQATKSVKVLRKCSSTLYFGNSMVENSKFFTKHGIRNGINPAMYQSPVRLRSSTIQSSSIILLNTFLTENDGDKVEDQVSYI

Point of comparison: `NCCC1CCc2ccccc21` (racemic), Kb 2510 nM. Against it:
- NCCc1c[nH]c2ccccc12 [TRYPTAMINE] — 4.7-fold lower, 537 nM
- CNCCc1c[nH]c2ccccc12 — 2.3-fold lower, 1070 nM
- CN(C)CCC1=CCc2ccccc21 — within 1.5-fold, 2090 nM
- CNCCC1CCc2ccccc21 (stereo in doubt; 4d) — within 1.5-fold, 2190 nM
- CN(C)CCCc1ccccc1 — 3.2-fold higher, 8130 nM
- CNCCC1CCc2ccccc21 (racemic) — 1.7-fold higher, 4270 nM
- CN(C)CCC1CNc2ccccc21 (racemic) — within 1.5-fold, 2090 nM
- CN(C)CCC(=O)c1ccccc1 — 1.9-fold higher, 4790 nM
- COc1ccc2c(c1)C(CCN(C)C)CN2 (racemic) — 14-fold lower, 182 nM
- CN(C)CCC1CCc2ccccc21 (racemic) — 1.8-fold higher, 4570 nM
- NC1CCc2ccccc2C1 (stereo not drawn) — within 1.5-fold, 2450 nM
- CN(C)CCNc1ccccc1 — 2.6-fold lower, 955 nM
